In ChEMBL document CHEMBL1128473, “[(Biaryloxy)alkyl]isoxazoles: picornavirus inhibitors” (J Med Chem, 1995):
Values after ≈ are worked out from the molar mass of the structure shown. Values belong to the compound of their own block, whether it stands above or below them.

Assays:
Type in all cases: functional
Human rhinovirus sp. [1] = assay: Concentration inhibiting 50% of the serotypes tested to 50% of the viral concentration of untreated controls following 72 hr of exposure
Method in brief: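 Tissue culture infectious dose (TCID50) assay against a panel of 10 human rhinovirus serotypes. For each serotype, the viral concentration was compared with untreated controls after 72 h of compound exposure. MIC50 is the compound concentration at which half of the serotypes tested are reduced to 50% of the untreated-control viral concentration.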

Human rhinovirus sp. [2] = assay: Minimum inhibitory concentration on HRV serotype 11
Human rhinovirus sp. [3] = assay: Minimum inhibitory concentration on HRV serotype 28
Human rhinovirus sp. [4] = assay: Minimum inhibitory concentration on HRV serotype 44
Human rhinovirus sp. [5] = assay: Minimum inhibitory concentration on HRV serotype 81
Method in brief: (§1)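 Tested in a tissue culture infectious dose (TCID50) assay with 72 h compound exposure. Activity is read as the concentration that holds virus to 50% of the titer of untreated controls.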

Human rhinovirus sp. [6] = assay: Minimum inhibitory concentration on HRV serotype 2
Human rhinovirus sp. [7] = assay: Minimum inhibitory concentration on HRV serotype 85; method in brief: as §1
Human rhinovirus sp. [8] = assay: Minimum inhibitory concentration on HRV serotype 79; method in brief: as §1
Human rhinovirus sp. [9] = assay: Minimum inhibitory concentration on HRV serotype 73
Human rhinovirus sp. [10] = assay: Minimum inhibitory concentration on HRV serotype 29
Human rhinovirus sp. [11] = assay: Minimum inhibitory concentration on HRV serotype 90; method in brief: as §1
Human rhinovirus sp. [12] = assay: Minimum inhibitory concentration on HRV serotype 21
Human rhinovirus sp. [13] = assay: Minimum inhibitory concentration on HRV serotype 15
Human rhinovirus sp. [14] = assay: Minimum inhibitory concentration on HRV serotype 61
Human rhinovirus sp. [15] = assay: Minimum inhibitory concentration on HRV serotype 1A
Human rhinovirus sp. [16] = assay: Minimum inhibitory concentration on HRV serotype 20
Human rhinovirus sp. [17] = assay: Minimum inhibitory concentration on HRV serotype 22
Human rhinovirus sp. [18] = assay: Minimum inhibitory concentration on HRV serotype 7
Human rhinovirus sp. [19] = assay: Minimum inhibitory concentration on HRV serotype 58
Human rhinovirus sp. [20] = assay: Minimum inhibitory concentration on HRV serotype 84; method in brief: as §1
Human rhinovirus sp. [21] = assay: Minimum inhibitory concentration on HRV serotype 38
Human rhinovirus sp. [22] = assay: Minimum inhibitory concentration on HRV serotype 62
Human rhinovirus sp. [23] = assay: Minimum inhibitory concentration on HRV serotype 89; method in brief: as §1
Human rhinovirus sp. [24] = assay: Minimum inhibitory concentration on HRV serotype 47
Human rhinovirus sp. [25] = assay: Minimum inhibitory concentration on HRV serotype 32
Human rhinovirus sp. [26] = assay: Minimum inhibitory concentration on HRV serotype 80; method in brief: as §1
Human rhinovirus sp. [27] = assay: Minimum inhibitory concentration on HRV serotype 46
Human rhinovirus sp. [28] = assay: Minimum inhibitory concentration on HRV serotype T39; method in brief: as §1
Human rhinovirus sp. [29] = assay: Minimum inhibitory concentration on HRV serotype 63
Human rhinovirus sp. [30] = assay: Minimum inhibitory concentration on HRV serotype 64
Human rhinovirus sp. [31] = assay: Minimum inhibitory concentration on HRV serotype 100
Human rhinovirus sp. [32] = assay: Minimum inhibitory concentration on HRV serotype 75
Human rhinovirus sp. [33] = assay: Minimum inhibitory concentration on HRV serotype 71
Human rhinovirus sp. [34] = assay: Minimum inhibitory concentration on HRV serotype 56
Human rhinovirus sp. [35] = assay: Minimum inhibitory concentration on HRV serotype 76; method in brief: as §1
Human rhinovirus sp. [36] = assay: Minimum inhibitory concentration on HRV serotype 35
Human rhinovirus sp. [37] = assay: Minimum inhibitory concentration on HRV serotype 96; method in brief: as §1
Human rhinovirus sp. [38] = assay: Minimum inhibitory concentration on HRV serotype 82; method in brief: as §1
Human rhinovirus sp. [39] = assay: Minimum inhibitory concentration on HRV serotype 25
Human rhinovirus sp. [40] = assay: Minimum inhibitory concentration on HRV serotype 19
Human rhinovirus sp. [41] = assay: Minimum inhibitory concentration on HRV serotype 39
Human rhinovirus sp. [42] = assay: Minimum inhibitory concentration on HRV serotype 24
Human rhinovirus sp. [43] = assay: Minimum inhibitory concentration on HRV serotype 23
Human rhinovirus sp. [44] = assay: Minimum inhibitory concentration on HRV serotype 92; method in brief: as §1
Human rhinovirus sp. [45] = assay: Minimum inhibitory concentration on HRV serotype 68
Human rhinovirus sp. [46] = assay: Minimum inhibitory concentration on HRV serotype 57
Human rhinovirus sp. [47] = assay: Minimum inhibitory concentration on HRV serotype 40
Human rhinovirus sp. [48] = assay: Minimum inhibitory concentration on HRV serotype 51
Human rhinovirus sp. [49] = assay: Minimum inhibitory concentration on HRV serotype 83; method in brief: as §1
Human rhinovirus sp. [50] = assay: Minimum inhibitory concentration on HRV serotype 33
Human rhinovirus sp. [51] = assay: Minimum inhibitory concentration on HRV serotype 36
Human rhinovirus sp. [52] = assay: Minimum inhibitory concentration on HRV serotype 50
Human rhinovirus sp. [53] = assay: Minimum inhibitory concentration on HRV serotype 1B
Human rhinovirus sp. [54] = assay: Minimum inhibitory concentration on HRV serotype 55
Human rhinovirus sp. [55] = assay: Minimum inhibitory concentration on HRV serotype 34
Human rhinovirus sp. [56] = assay: Minimum inhibitory concentration on HRV serotype 30
Human rhinovirus sp. [57] = assay: Minimum inhibitory concentration on HRV serotype 9; method in brief: as §1
Human rhinovirus sp. [58] = assay: Minimum inhibitory concentration on HRV serotype 49
Human rhinovirus sp. [59] = assay: Minimum inhibitory concentration on HRV serotype 53
Human rhinovirus sp. [60] = assay: Minimum inhibitory concentration on HRV serotype 78; method in brief: as §1
Human rhinovirus sp. [61] = assay: Minimum inhibitory concentration on HRV serotype 67
Human rhinovirus sp. [62] = assay: Minimum inhibitory concentration on HRV serotype 43
Human rhinovirus sp. [63] = assay: Minimum inhibitory concentration on HRV serotype 16
Human rhinovirus sp. [64] = assay: Minimum inhibitory concentration on HRV serotype 66
Human rhinovirus sp. [65] = assay: Minimum inhibitory concentration on HRV serotype 88; method in brief: as §1

- MIC (Human rhinovirus sp. [2]): 0.007 µg/mL (≈ 0.0206 µM)
- MIC (Human rhinovirus sp. [3]): 0.14 µg/mL (≈ 0.412 µM)
- MIC (Human rhinovirus sp. [4]): 0.033 µg/mL (≈ 0.0972 µM)
- MIC (Human rhinovirus sp. [5]): 0.125 µg/mL (≈ 0.368 µM)
- MIC (Human rhinovirus sp. [6]): 0.009 µg/mL (≈ 0.0265 µM)
- MIC (Human rhinovirus sp. [7]): 0.02 µg/mL (≈ 0.0589 µM)
- MIC (Human rhinovirus sp. [8]): 0.056 µg/mL (≈ 0.165 µM)
- MIC (Human rhinovirus sp. [9]): 0.049 µg/mL (≈ 0.144 µM)
- MIC (Human rhinovirus sp. [10]): 0.03 µg/mL (≈ 0.0884 µM)
- MIC (Human rhinovirus sp. [11]): 0.024 µg/mL (≈ 0.0707 µM)
- MIC (Human rhinovirus sp. [12]): 0.009 µg/mL (≈ 0.0265 µM)
- MIC (Human rhinovirus sp. [13]): 0.492 µg/mL (≈ 1.45 µM)
- MIC (Human rhinovirus sp. [14]): 0.024 µg/mL (≈ 0.0707 µM)
- MIC (Human rhinovirus sp. [15]): 0.155 µg/mL (≈ 0.457 µM)
- MIC (Human rhinovirus sp. [16]): 0.019 µg/mL (≈ 0.056 µM)
- MIC (Human rhinovirus sp. [17]): 0.02 µg/mL (≈ 0.0589 µM)
- MIC (Human rhinovirus sp. [18]): 0.006 µg/mL (≈ 0.0177 µM)
- MIC (Human rhinovirus sp. [19]): 0.013 µg/mL (≈ 0.0383 µM)
- MIC (Human rhinovirus sp. [20]): 0.042 µg/mL (≈ 0.124 µM)
- MIC (Human rhinovirus sp. [21]): 0.015 µg/mL (≈ 0.0442 µM)
- MIC (Human rhinovirus sp. [22]): 0.154 µg/mL (≈ 0.454 µM)
- MIC (Human rhinovirus sp. [23]): 0.012 µg/mL (≈ 0.0354 µM)
- MIC (Human rhinovirus sp. [24]): 0.021 µg/mL (≈ 0.0619 µM)
- MIC (Human rhinovirus sp. [25]): 0.098 µg/mL (≈ 0.289 µM)
- MIC (Human rhinovirus sp. [26]): 0.031 µg/mL (≈ 0.0913 µM)
- MIC (Human rhinovirus sp. [27]): 0.058 µg/mL (≈ 0.171 µM)
- MIC (Human rhinovirus sp. [28]): 0.035 µg/mL (≈ 0.103 µM)
- MIC (Human rhinovirus sp. [29]): 0.139 µg/mL (≈ 0.41 µM)
- MIC (Human rhinovirus sp. [30]): 0.07 µg/mL (≈ 0.206 µM)
- MIC (Human rhinovirus sp. [31]): 0.12 µg/mL (≈ 0.354 µM)
- MIC (Human rhinovirus sp. [32]): 0.037 µg/mL (≈ 0.109 µM)
- MIC (Human rhinovirus sp. [33]): 0.025 µg/mL (≈ 0.0737 µM)
- MIC (Human rhinovirus sp. [34]): 0.038 µg/mL (≈ 0.112 µM)
- MIC (Human rhinovirus sp. [35]): 0.009 µg/mL (≈ 0.0265 µM)
- MIC (Human rhinovirus sp. [36]): 0.021 µg/mL (≈ 0.0619 µM)
- MIC (Human rhinovirus sp. [37]): 0.031 µg/mL (≈ 0.0913 µM)
- MIC (Human rhinovirus sp. [38]): 0.187 µg/mL (≈ 0.551 µM)
- MIC (Human rhinovirus sp. [39]): 0.077 µg/mL (≈ 0.227 µM)
- MIC (Human rhinovirus sp. [40]): 0.03 µg/mL (≈ 0.0884 µM)
- MIC (Human rhinovirus sp. [41]): 0.078 µg/mL (≈ 0.23 µM)
- MIC (Human rhinovirus sp. [42]): 0.036 µg/mL (≈ 0.106 µM)
- MIC (Human rhinovirus sp. [43]): 0.046 µg/mL (≈ 0.136 µM)
- MIC (Human rhinovirus sp. [44]): 0.014 µg/mL (≈ 0.0412 µM)
- MIC (Human rhinovirus sp. [45]): 0.009 µg/mL (≈ 0.0265 µM)
- MIC (Human rhinovirus sp. [46]): 0.024 µg/mL (≈ 0.0707 µM)
- MIC (Human rhinovirus sp. [47]): 0.033 µg/mL (≈ 0.0972 µM)
- MIC50 (Human rhinovirus sp. [1]): 0.11 µM (≈ 0.0373 µg/mL)
- MIC (Human rhinovirus sp. [48]): 0.009 µg/mL (≈ 0.0265 µM)
- MIC (Human rhinovirus sp. [49]): 0.004 µg/mL (≈ 0.0118 µM)
- MIC (Human rhinovirus sp. [50]): 0.019 µg/mL (≈ 0.056 µM)
- MIC (Human rhinovirus sp. [51]): 0.009 µg/mL (≈ 0.0265 µM)
- MIC (Human rhinovirus sp. [52]): 0.04 µg/mL (≈ 0.118 µM)
- MIC (Human rhinovirus sp. [53]): 0.024 µg/mL (≈ 0.0707 µM)
- MIC (Human rhinovirus sp. [54]): 0.003 µg/mL (≈ 0.00884 µM)
- MIC (Human rhinovirus sp. [55]): 0.02 µg/mL (≈ 0.0589 µM)
- MIC (Human rhinovirus sp. [56]): 0.028 µg/mL (≈ 0.0825 µM)
- MIC (Human rhinovirus sp. [57]): 0.08 µg/mL (≈ 0.236 µM)
- MIC (Human rhinovirus sp. [58]): 0.037 µg/mL (≈ 0.109 µM)
- MIC (Human rhinovirus sp. [59]): 0.889 µg/mL (≈ 2.62 µM)
- MIC (Human rhinovirus sp. [60]): 0.018 µg/mL (≈ 0.053 µM)
- MIC (Human rhinovirus sp. [61]): 0.118 µg/mL (≈ 0.348 µM)
- MIC (Human rhinovirus sp. [62]): 0.072 µg/mL (≈ 0.212 µM)
- MIC (Human rhinovirus sp. [63]): 0.058 µg/mL (≈ 0.171 µM)
- MIC (Human rhinovirus sp. [64]): 0.161 µg/mL (≈ 0.474 µM)
- MIC (Human rhinovirus sp. [65]): 0.006 µg/mL (≈ 0.0177 µM)
SMILES: Cc1cc(CCCOc2c(C)cc(-c3ccc(F)cc3)cc2C)on1

- MIC50 (Human rhinovirus sp. [1]): 0.26 µM (≈ 0.0901 µg/mL)
SMILES: Cc1cc(CCCOc2c(C)cc(-c3ccc(C#N)cc3)cc2C)on1

Continued, compound first:

SMILES: Cc1cc(CCCOc2c(C)cc(-c3ccc([N+](=O)[O-])cc3)cc2C)on1
- MIC50 (Human rhinovirus sp. [1]): 0.76 µM (≈ 0.278 µg/mL)

SMILES: Cc1cc(CCCOc2c(C)cc(-c3cccc(C#N)c3)cc2C)on1
- MIC50 (Human rhinovirus sp. [1]): > 8.9 µM

SMILES: Cc1cc(CCCOc2c(C)cc(-c3ccc(F)c(F)c3)cc2C)on1
- MIC50 (Human rhinovirus sp. [1]): 0.16 µM (≈ 0.0572 µg/mL)
